Reference: PubChem BioAssay
The source made the active and inactive calls.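 How the source made its calls, unless noted: active means mean duplicate potentiation above the buffer control mean plus 5 SD of buffer wells; inactive means the rest.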

How the values were obtained:
[1] = thallium flux activation in parental CHO cells, counter-screen for KCNQ1 potentiator project (AID 493006;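 active means duplicate-averaged activation above buffer control mean plus 5 SD of those controls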); conditions: parental CHO-K1 cells, FluxOR thallium flux, at 10 µM; active compounds read high
Method in brief: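 Benchmarks – buffer and R-L3 controls · Assay system – untransfected host CHO-K1 cells with FluxOR thallium dye · Measure – fluorescence change ratio scaled 0% buffer, 100% R-L3 · Technique – kinetic thallium-flux fluorescence · Timing – overnight 37 °C plating, 90 min RT dye, 20 min compound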

[2] = biological target: Potassium voltage-gated channel subfamily KQT member 1 (Homo sapiens) (UniProt P51787); assay: KCNQ1 potassium channel potentiators, confirmation, FluxOR thallium flux, CHO cells, duplicates (AID 493007;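 active means potentiation averaged over duplicate wells exceeding buffer-only control mean by more than 3 SD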;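 on outcome: cells depolarized by a potassium plus thallium sulfate stimulus after compound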); conditions: KCNQ1 cell line, FluxOR thallium flux fluorescence, at 10 µM; active compounds read high, % of reference activator effect, buffer zero
Method in brief: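 Material: CHO cells stably expressing the KCNQ1 potassium channel / Times: dye 90 min then compound 20 min, both at room temperature / Detection: kinetic thallium influx fluorescence with FluxOR dye, 10 s baseline, 110 s post-stimulus / Benchmarks: buffer-only wells as 0% and R-L3 activator as 100% / Replicates: each compound tested in duplicate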

[3] = biological target: Potassium voltage-gated channel subfamily KQT member 2 (Rattus norvegicus) (UniProt O88943); assay: rat KCNQ2 channel potentiation, selectivity assay for KCNQ1 potentiator project, KCNQ2-CHO-K1 cells (AID 493009); conditions: FluxOR thallium flux fluorescence, at 10 µM; active compounds read high, scaled: buffer 0, activator control 100;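 further: assay conditions were tuned for KCNQ1 rather than KCNQ2 modulators; signal is max minus min fluorescence divided by baseline after thallium stimulus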
[4] = biological target: Potassium voltage-gated channel subfamily KQT member 1 (Homo sapiens) (UniProt P51787); assay: KCNQ1 channel current potentiators, confirmation, orthogonal assay for KCNQ1 potentiator project, IonWorks patch clamp, KCNQ1-CHO cells (AID 493184;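 active means current rise at least 3 SD above the untreated control mean in each of two repeat wells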;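 on current potentiation: percent change of the same well's current before compound addition so 0% = no change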); conditions: automated patch clamp current, at 10 µM; active compounds read high
Method in brief: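 Probe or stimulus: depolarizing pulse to +40 mV from -90 mV; Material: CHO cells carrying KCNQ1; Compound: one dose, 10 µM final; Signal: automated voltage clamp, amphotericin B perforated patch; Read-out basis: percent current increase versus pre-compound level; Buffer or medium: pH 7.4 external bath; Replication: duplicates.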

[5] = biological target: Potassium voltage-gated channel subfamily E member 1 (Homo sapiens) + Potassium voltage-gated channel subfamily KQT member 1 (Homo sapiens) (UniProt P15382+P51787); assay: KCNQ1/KCNE1 complex potentiators, confirmation, selectivity assay for KCNQ1 potentiator project, thallium flux, CHO-K1 KCNQ1/E1 cells (AID 493186;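 active means mean duplicate activation above the buffer control mean plus 5 SD of those controls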); conditions: FluxOR thallium flux, at 10 µM; active compounds read high
Method in brief: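 system = KCNQ1/E1-expressing stable CHO-K1 cell line | doses = single compound concentration per well | times = dye 90 min, compound 20 min, room temperature | measured by = FluxOR Tl+ flux fluorescence, kinetic read | evaluation = fluorescence rise relative to baseline, as percent of R-L3 response above buffer | controls = buffer and R-L3 | replicates = duplicate wells per compound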

Chain of Potassium voltage-gated channel subfamily KQT member 2 (Rattus norvegicus) (O88943 whole entry, looked up): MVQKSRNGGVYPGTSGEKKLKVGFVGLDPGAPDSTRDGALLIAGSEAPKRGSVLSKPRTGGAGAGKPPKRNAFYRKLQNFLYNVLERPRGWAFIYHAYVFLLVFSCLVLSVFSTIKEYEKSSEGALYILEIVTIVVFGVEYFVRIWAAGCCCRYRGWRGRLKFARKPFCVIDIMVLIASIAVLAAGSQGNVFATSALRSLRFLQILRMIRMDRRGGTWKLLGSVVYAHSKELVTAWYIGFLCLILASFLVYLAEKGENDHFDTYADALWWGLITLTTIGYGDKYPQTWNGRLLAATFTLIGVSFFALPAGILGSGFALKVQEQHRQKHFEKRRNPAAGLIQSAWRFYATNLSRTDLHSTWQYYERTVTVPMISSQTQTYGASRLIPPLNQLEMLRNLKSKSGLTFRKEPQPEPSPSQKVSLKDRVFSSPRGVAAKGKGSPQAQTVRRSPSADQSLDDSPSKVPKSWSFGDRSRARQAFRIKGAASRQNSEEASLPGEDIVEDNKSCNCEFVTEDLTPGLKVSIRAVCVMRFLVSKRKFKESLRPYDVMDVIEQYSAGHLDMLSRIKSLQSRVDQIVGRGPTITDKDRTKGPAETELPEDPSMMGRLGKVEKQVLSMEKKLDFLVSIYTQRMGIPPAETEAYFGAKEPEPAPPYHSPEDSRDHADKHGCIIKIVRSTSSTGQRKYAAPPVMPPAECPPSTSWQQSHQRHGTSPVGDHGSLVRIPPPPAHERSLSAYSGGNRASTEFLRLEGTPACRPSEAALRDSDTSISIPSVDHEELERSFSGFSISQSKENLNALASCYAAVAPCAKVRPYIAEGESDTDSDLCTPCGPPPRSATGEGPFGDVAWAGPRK
Chain of Potassium voltage-gated channel subfamily KQT member 1 (Homo sapiens) (P51787 whole entry, looked up): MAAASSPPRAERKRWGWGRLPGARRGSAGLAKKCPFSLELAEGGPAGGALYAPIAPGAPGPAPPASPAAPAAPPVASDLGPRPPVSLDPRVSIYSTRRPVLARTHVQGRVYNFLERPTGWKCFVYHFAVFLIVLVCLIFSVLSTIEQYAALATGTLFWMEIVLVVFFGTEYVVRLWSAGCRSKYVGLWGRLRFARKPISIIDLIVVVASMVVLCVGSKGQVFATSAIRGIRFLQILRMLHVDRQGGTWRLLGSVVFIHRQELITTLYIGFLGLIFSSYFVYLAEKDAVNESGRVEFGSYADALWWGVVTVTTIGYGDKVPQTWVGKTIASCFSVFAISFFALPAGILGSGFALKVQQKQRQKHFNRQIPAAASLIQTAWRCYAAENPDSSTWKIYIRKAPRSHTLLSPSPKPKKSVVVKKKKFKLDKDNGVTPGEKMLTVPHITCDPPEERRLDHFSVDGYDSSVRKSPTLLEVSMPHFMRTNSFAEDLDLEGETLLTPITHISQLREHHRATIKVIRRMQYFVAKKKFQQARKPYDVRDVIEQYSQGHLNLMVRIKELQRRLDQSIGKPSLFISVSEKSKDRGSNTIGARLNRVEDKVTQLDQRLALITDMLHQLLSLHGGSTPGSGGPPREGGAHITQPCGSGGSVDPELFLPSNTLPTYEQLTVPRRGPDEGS
Chain of Potassium voltage-gated channel subfamily E member 1 (Homo sapiens) + Potassium voltage-gated channel subfamily KQT member 1 (Homo sapiens) (P51787 whole entry, looked up): as the sequence (P51787 whole entry, looked up) above

| SMILES | outcome [1] | outcome [2] | outcome [3] | outcome [4] | outcome [5] | potentiation [2] | potentiation [3] | current potentiation [4] |
| --- | --- | --- | --- | --- | --- | --- | --- | --- |
| O=S(=O)(Nc1cccnc1)c1ccc(Cl)cc1 | inactive | inactive | inactive | inactive | inactive |  |  |  |
| Cc1ccc2nc(C3CCN(S(=O)(=O)c4ccc5ccccc5c4)CC3)[nH]c2c1 | inactive | inactive | inactive | inactive | inactive |  |  |  |
| O=C1CCCCCN1Sc1ccccc1 | inactive |  | inactive | inactive | inactive | 18.5% (active) |  |  |
| CC1=NOC(=O)/C1=C\c1ccc(-c2ccc(Cl)cc2Cl)o1 | inactive | inactive | inactive | inactive | inactive |  |  |  |
| O=C(Nc1ccc(N2CCCC(O)C2)cc1)c1snc2c(=O)[nH]cnc12 (stereo not given) | inactive | inactive | inactive | inactive | inactive |  |  |  |
| O=C(CC1(O)C(=O)N(Cc2ccccc2)c2ccccc21)c1ccncc1 (stereo not given) | inactive |  |  | inactive | inactive | 27.5% (active) | 146% (active) |  |
| Oc1c(N=NC(=S)Nc2ccccc2F)c2ccccc2n1Cc1ccc(Cl)cc1 | inactive | inactive | inactive | inactive | inactive |  |  |  |
| CCc1cc(C(=O)N2CCN(c3ccccn3)CC2)sc1C | inactive | inactive | inactive | inactive | inactive |  |  |  |
| COc1ccc(-c2csc(NC(=S)NC(=O)c3cccs3)n2)cc1Br | inactive | inactive | inactive | inactive | inactive |  |  |  |
| O=C(NNC(=O)c1cc(-c2ccccc2)nn1-c1ccccc1)c1ccccc1 | inactive | inactive | inactive | inactive | inactive |  |  |  |
| Cn1c(=O)cc(NCc2ccccc2)[nH]c1=O | inactive | inactive | inactive | inactive | inactive |  |  |  |
| Cc1ccc(O)c(NC(=S)NC(=O)COc2ccc(Br)cc2)c1 | inactive | inactive | inactive | inactive | inactive |  |  |  |
| O=c1cc2c(nn1Cc1c(Cl)cccc1Cl)-c1ccccc1CC2 | inactive |  | inactive | inactive | inactive | 24% (active) |  |  |
| O=[N+]([O-])c1cccc(/C=N/Nc2nc(NCc3ccccc3)nc(N3CCOCC3)n2)c1O | inactive | inactive | inactive | inactive | inactive |  |  |  |
| O=C(CNS(=O)(=O)c1ccc([N+](=O)[O-])cc1)N/N=C\c1ccc(O)cc1 | inactive |  |  | inactive | inactive | 24% (active) | 154% (active) |  |
| COc1ccc(-c2nn(-c3ccccc3)cc2C(=O)NC(=S)NNC(=O)c2ccncc2)cc1 | inactive |  | inactive | inactive | inactive | 17.5% (active) |  |  |
| O=C(NC(=S)Nc1cccc(Cl)c1)c1cncc(Br)c1 | inactive | inactive | inactive | inactive | inactive |  |  |  |
| CC(=O)C[C@H]1c2cc(C(F)(F)F)ccc2S(=O)(=O)N1Cc1ccccc1 | inactive |  | inactive | inactive | inactive | 65.5% (active) |  |  |
| CC(=O)Nc1ccc(S(=O)(=O)Nc2nc3ccccc3nc2Nc2ccccc2)cc1 | inactive | inactive | inactive | inactive | inactive |  |  |  |
| CC1(c2ccc(OC(F)F)cc2)NC(=O)N(CC(=O)Nc2ccc3c(c2)OCO3)C1=O (stereo not given) | inactive | inactive | inactive | inactive | inactive |  |  |  |
| CCCCOC(=O)c1ccc(NC(=S)NC(=O)c2ccco2)cc1 | inactive | inactive | inactive | inactive | inactive |  |  |  |
| CCOC(=O)c1c(C)[nH]sc1=S | inactive |  | inactive | inactive | inactive | 18% (active) |  |  |
| CC1(C)CC(Nc2ccc(Nc3ccccc3)cc2)CC(C)(C)N1 | inactive |  | inactive | inactive | inactive | 23.5% (active) |  |  |
| CCCC(=O)N(Cc1cccnc1)c1nc2c(OC)ccc(Cl)c2s1 | inactive |  | inactive | inactive | inactive | 51.5% (active) |  |  |
| CC(=O)Nc1ccc(NC(=O)CSC2=NS(=O)(=O)c3cc(Cl)ccc3N2)cc1 | inactive | inactive | inactive | inactive | inactive |  |  |  |
| Cc1cc(/C=N/n2cnnc2)c(C)n1-c1ccc(Cl)cc1Cl | inactive | inactive | inactive |  | inactive |  |  | 28.9% (active) |
| CCOc1cc(CN2CCN(C(=O)CC(C)C)CC2)ccc1OC | inactive |  | inactive | inactive | inactive | 23.5% (active) |  |  |
| O=C(COc1ccccc1Cl)NC(=S)N1CCc2ccccc21 | inactive | inactive | inactive | inactive | inactive |  |  |  |
| CC1CC(=S)Nc2ccccc2N1C(=O)Nc1ccccc1 (stereo not given) | inactive | inactive | inactive | inactive | inactive |  |  |  |
| CCc1cc(=O)oc2cc(OC(C)C(=O)NCC(O)c3ccccc3)c(Cl)cc12 (stereo not given) | inactive | inactive | inactive | inactive | inactive |  |  |  |
